Data taken from ChEMBL document CHEMBL4373711, “Development of 3,5-Dinitrophenyl-Containing 1,2,4-Triazoles and Their Trifluoromethyl Analogues as Highly Efficient Antitubercular Agents Inhibiting Decaprenylphosphoryl-β-d-ribofuranose 2'-Oxidase” (J Med Chem, 2019).
Converted amounts (≈) assume the structure as drawn.

What was measured:
Assay type in all cases: functional
Mycobacterium kansasii [1] = experiment: Antimycobacterial activity against Mycobacterium kansasii 6509/96 after 21 days; conditions: 6509/96, 504 h
Procedure, shortened: (§1)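 Microdilution in Šula's semisynthetic medium; compounds in DMSO at 32–0.03 µM. Inoculum from 1.0 McFarland suspension diluted 10-4. […] Isoniazid and rifampicin as reference drugs.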

Mycobacterium kansasii [2] = experiment: Antimycobacterial activity against Mycobacterium kansasii CNCTC My 235/80 after 21 days; conditions: CNCTC My 235/80, 504 h; procedure, shortened: as §1
Mycobacterium kansasii [3] = experiment: Antimycobacterial activity against Mycobacterium kansasii 6509/96 after 14 days; conditions: 6509/96, 336 h; procedure, shortened: as §1
Mycobacterium kansasii [4] = experiment: Antimycobacterial activity against Mycobacterium kansasii 6509/96 after 7 days; conditions: 6509/96, 168 h; procedure, shortened: as §1
[5] = tested on: Mycobacterium tuberculosis; experiment: Antimycobacterial activity against Mycobacterium tuberculosis H37Rv CNCTC My 331/88 after 14 days; conditions: H37Rv CNCTC My 331/88, 336 h
Procedure, shortened: (§2)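 M. tuberculosis strains (H37Rv and clinical MDR/XDR isolates) tested by microdilution in Šula's semisynthetic medium. Compounds were dissolved in DMSO and tested at 32 to 0.03 µM in twofold steps. Inoculum was a 1.0 McFarland suspension diluted 10-3. Plates were incubated at 37 °C and read at 14 and 21 days.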

Mycobacterium avium [6] = experiment: Antimycobacterial activity against Mycobacterium avium CNCTC My 330/88 after 21 days; conditions: CNCTC My 330/88, 504 h
Procedure, shortened: (§3)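 M. avium was tested by microdilution in Šula's semisynthetic medium, with compounds dissolved in DMSO and serially diluted from 1000 down to 1. Inoculum was a 1.0 McFarland suspension diluted 10-5. Plates were incubated at 37 °C and read at 14 and 21 days. […] Isoniazid and rifampicin served as standards.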

Mycobacterium kansasii [7] = experiment: Antimycobacterial activity against Mycobacterium kansasii CNCTC My 235/80 after 7 days; conditions: CNCTC My 235/80, 168 h; procedure, shortened: as §1
Mycobacterium kansasii [8] = experiment: Antimycobacterial activity against Mycobacterium kansasii CNCTC My 235/80 after 14 days; conditions: CNCTC My 235/80, 336 h; procedure, shortened: as §1
Mycobacterium avium [9] = experiment: Antimycobacterial activity against Mycobacterium avium CNCTC My 330/88 after 14 days; conditions: CNCTC My 330/88, 336 h; procedure, shortened: as §3
[10] = tested on: Mycobacterium tuberculosis; experiment: Antimycobacterial activity against Mycobacterium tuberculosis H37Rv CNCTC My 331/88 after 21 days; conditions: H37Rv CNCTC My 331/88, 504 h; procedure, shortened: as §2

SMILES | MIC99 (Mycobacterium kansasii [1]) | MIC99 (Mycobacterium kansasii [2]) | MIC99 (Mycobacterium kansasii [3]) | MIC99 (Mycobacterium kansasii [4]) | MIC99 [5] | MIC99 (Mycobacterium avium [6]) | MIC99 (Mycobacterium kansasii [7]) | MIC99 (Mycobacterium kansasii [8]) | MIC99 (Mycobacterium avium [9]) | MIC99 [10]
O=[N+]([O-])c1cc(-c2nnc(SCc3ccc(Br)cc3)n2Cc2ccccc2)cc(C(F)(F)F)c1 | 2 µM (≈ 1.1 µg/mL) | 1 µM (≈ 0.549 µg/mL) | 1 µM (≈ 0.549 µg/mL) | 0.5 µM (≈ 0.275 µg/mL) | 1 µM (≈ 0.549 µg/mL) | 250 µM (≈ 137 µg/mL) | 0.5 µM (≈ 0.275 µg/mL) | 1 µM (≈ 0.549 µg/mL) | 250 µM (≈ 137 µg/mL) | 1 µM (≈ 0.549 µg/mL)
COc1ccc(CSc2nnc(-c3ccccc3)n2Cc2cc([N+](=O)[O-])cc([N+](=O)[O-])c2)cc1 |  |  | > 32 µM | > 32 µM | 16 µM (≈ 7.64 µg/mL) | 250 µM (≈ 119 µg/mL) | > 32 µM | > 32 µM | 250 µM (≈ 119 µg/mL) | 16 µM (≈ 7.64 µg/mL)
O=[N+]([O-])c1ccc(-c2nnc(SCc3cc([N+](=O)[O-])cc([N+](=O)[O-])c3)n2Cc2ccccc2)cc1 | 8 µM (≈ 3.94 µg/mL) | 4 µM (≈ 1.97 µg/mL) | 4 µM (≈ 1.97 µg/mL) | 2 µM (≈ 0.985 µg/mL) | 4 µM (≈ 1.97 µg/mL) | 250 µM (≈ 123 µg/mL) | 2 µM (≈ 0.985 µg/mL) | 4 µM (≈ 1.97 µg/mL) | 250 µM (≈ 123 µg/mL) | 4 µM (≈ 1.97 µg/mL)
CCNC(=S)NNC(=O)c1cc([N+](=O)[O-])cc([N+](=O)[O-])c1 | > 32 µM | > 32 µM | > 32 µM | > 32 µM | > 32 µM | 1000 µM (≈ 313 µg/mL) | > 32 µM | > 32 µM | 1000 µM (≈ 313 µg/mL) | > 32 µM
CCn1c(SCc2cc([N+](=O)[O-])cc([N+](=O)[O-])c2)nnc1-c1ccccc1 | 4 µM (≈ 1.54 µg/mL) | 4 µM (≈ 1.54 µg/mL) | 4 µM (≈ 1.54 µg/mL) | 2 µM (≈ 0.771 µg/mL) | 2 µM (≈ 0.771 µg/mL) | 250 µM (≈ 96.4 µg/mL) | 2 µM (≈ 0.771 µg/mL) | 2 µM (≈ 0.771 µg/mL) | 250 µM (≈ 96.4 µg/mL) | 4 µM (≈ 1.54 µg/mL)
O=[N+]([O-])c1cc(CSc2nnc(-c3ccc(Cl)c(Cl)c3)n2Cc2ccccc2)cc([N+](=O)[O-])c1 | 4 µM (≈ 2.07 µg/mL) | 2 µM (≈ 1.03 µg/mL) | 4 µM (≈ 2.07 µg/mL) | 2 µM (≈ 1.03 µg/mL) | 2 µM (≈ 1.03 µg/mL) | 250 µM (≈ 129 µg/mL) | 1 µM (≈ 0.516 µg/mL) | 2 µM (≈ 1.03 µg/mL) | 250 µM (≈ 129 µg/mL) | 2 µM (≈ 1.03 µg/mL)
NNC(=O)c1ccncc1 [ISONIAZID] | 4 µM (≈ 0.549 µg/mL) | > 250 µM | 4 µM (≈ 0.549 µg/mL) | 2 µM (≈ 0.274 µg/mL) |  | > 250 µM | > 250 µM | > 250 µM | > 250 µM | 
CCCCCCCCSc1nnc(-c2cc([N+](=O)[O-])cc(C(F)(F)F)c2)n1Cc1ccccc1 |  | 2 µM (≈ 0.985 µg/mL) |  |  | 2 µM (≈ 0.985 µg/mL) | 250 µM (≈ 123 µg/mL) | 1 µM (≈ 0.493 µg/mL) | 2 µM (≈ 0.985 µg/mL) | 250 µM (≈ 123 µg/mL) | 2 µM (≈ 0.985 µg/mL)
O=[N+]([O-])c1cc(CSc2nnc(CCCCCO)n2Cc2ccccc2)cc([N+](=O)[O-])c1 | 32 µM (≈ 14.6 µg/mL) | 32 µM (≈ 14.6 µg/mL) | 32 µM (≈ 14.6 µg/mL) | 16 µM (≈ 7.32 µg/mL) | 16 µM (≈ 7.32 µg/mL) | > 1000 µM | 8 µM (≈ 3.66 µg/mL) | 16 µM (≈ 7.32 µg/mL) | > 1000 µM | 32 µM (≈ 14.6 µg/mL)
O=[N+]([O-])c1cc(Cn2c(SCc3ccc(Cl)cc3)nnc2-c2ccccc2)cc([N+](=O)[O-])c1 | 32 µM (≈ 15.4 µg/mL) | 16 µM (≈ 7.71 µg/mL) | 32 µM (≈ 15.4 µg/mL) | 16 µM (≈ 7.71 µg/mL) | 8 µM (≈ 3.86 µg/mL) | 250 µM (≈ 120 µg/mL) | 4 µM (≈ 1.93 µg/mL) | 8 µM (≈ 3.86 µg/mL) | 250 µM (≈ 120 µg/mL) | 16 µM (≈ 7.71 µg/mL)
O=[N+]([O-])c1cc(CSc2nnc(-c3ccccc3)n2-c2ccccc2)cc([N+](=O)[O-])c1 | 8 µM (≈ 3.47 µg/mL) | 8 µM (≈ 3.47 µg/mL) | 4 µM (≈ 1.73 µg/mL) | 2 µM (≈ 0.867 µg/mL) | 4 µM (≈ 1.73 µg/mL) | > 1000 µM | 2 µM (≈ 0.867 µg/mL) | 4 µM (≈ 1.73 µg/mL) | > 1000 µM | 4 µM (≈ 1.73 µg/mL)
Cc1ccc(-c2nnc(SCc3cc([N+](=O)[O-])cc(C(F)(F)F)c3)n2Cc2ccccc2)cc1 | > 32 µM | > 32 µM | > 32 µM | > 32 µM | > 32 µM | 250 µM (≈ 121 µg/mL) | > 32 µM | > 32 µM | 250 µM (≈ 121 µg/mL) | > 32 µM
O=[N+]([O-])c1cc(CSc2nnc(-c3ccccc3)n2Cc2ccc(Br)cc2)cc([N+](=O)[O-])c1 | 4 µM (≈ 2.11 µg/mL) | 4 µM (≈ 2.11 µg/mL) | 4 µM (≈ 2.11 µg/mL) | 2 µM (≈ 1.05 µg/mL) | 2 µM (≈ 1.05 µg/mL) | 250 µM (≈ 132 µg/mL) | 2 µM (≈ 1.05 µg/mL) | 4 µM (≈ 2.11 µg/mL) | 250 µM (≈ 132 µg/mL) | 2 µM (≈ 1.05 µg/mL)
Cc1ccc(-c2nnc(SCc3cc([N+](=O)[O-])cc([N+](=O)[O-])c3)n2Cc2ccccc2)cc1 | 4 µM (≈ 1.85 µg/mL) | 4 µM (≈ 1.85 µg/mL) | 4 µM (≈ 1.85 µg/mL) | 4 µM (≈ 1.85 µg/mL) | 4 µM (≈ 1.85 µg/mL) | 250 µM (≈ 115 µg/mL) | 4 µM (≈ 1.85 µg/mL) | 4 µM (≈ 1.85 µg/mL) | 250 µM (≈ 115 µg/mL) | 4 µM (≈ 1.85 µg/mL)
O=[N+]([O-])c1cc(CSc2nnc(-c3ccccc3)[nH]2)cc([N+](=O)[O-])c1 | 16 µM (≈ 5.72 µg/mL) | 8 µM (≈ 2.86 µg/mL) | 8 µM (≈ 2.86 µg/mL) | 4 µM (≈ 1.43 µg/mL) | 2 µM (≈ 0.715 µg/mL) | 125 µM (≈ 44.7 µg/mL) | 4 µM (≈ 1.43 µg/mL) | 8 µM (≈ 2.86 µg/mL) | 62 µM (≈ 22.2 µg/mL) | 4 µM (≈ 1.43 µg/mL)
O=C(NNC(=S)NCc1ccc(Cl)cc1Cl)c1cc([N+](=O)[O-])cc([N+](=O)[O-])c1 | 16 µM (≈ 7.11 µg/mL) | 16 µM (≈ 7.11 µg/mL) | 16 µM (≈ 7.11 µg/mL) | 16 µM (≈ 7.11 µg/mL) | 8 µM (≈ 3.55 µg/mL) | 32 µM (≈ 14.2 µg/mL) | 16 µM (≈ 7.11 µg/mL) | 16 µM (≈ 7.11 µg/mL) | 16 µM (≈ 7.11 µg/mL) | 8 µM (≈ 3.55 µg/mL)
Cn1c(SCc2cc([N+](=O)[O-])cc([N+](=O)[O-])c2)nnc1-c1ccccc1 | 16 µM (≈ 5.94 µg/mL) | 16 µM (≈ 5.94 µg/mL) | 8 µM (≈ 2.97 µg/mL) | 4 µM (≈ 1.49 µg/mL) | 4 µM (≈ 1.49 µg/mL) | 250 µM (≈ 92.8 µg/mL) | 4 µM (≈ 1.49 µg/mL) | 8 µM (≈ 2.97 µg/mL) | 125 µM (≈ 46.4 µg/mL) | 4 µM (≈ 1.49 µg/mL)
O=C(NNC(=S)NCc1ccccc1)c1cc([N+](=O)[O-])cc([N+](=O)[O-])c1 | 16 µM (≈ 6.01 µg/mL) | 32 µM (≈ 12 µg/mL) | 16 µM (≈ 6.01 µg/mL) | 16 µM (≈ 6.01 µg/mL) | 8 µM (≈ 3 µg/mL) | 62 µM (≈ 23.3 µg/mL) | 32 µM (≈ 12 µg/mL) | 32 µM (≈ 12 µg/mL) | 62 µM (≈ 23.3 µg/mL) | 8 µM (≈ 3 µg/mL)
